CaV13 FRET inh = Disruptors of the CACNA1D IQ motif to Ca2+-dependent inactivation inhibitor domain association, primary screening, Förster resonance energy transfer in intact living …. AID 743397. inhibition, % at 12.3 µM. 340,000 compounds, 0.098% hits. HEK cells, CFP/YFP FRET ICDI-IQ, plate reader, 10 min; percent FRET-ratio fall versus neutral wells;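 active = mean replicate inhibition of at least 30% and at least 1% of replicates passing that level; inconclusive = only one of the two criteria is met; inactive = neither criterion is met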;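 note: 0% = median of the neutral control wells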
DENV2 CPE = inhibitors of DENV2 cytopathic effect, primary screen, cell-based, plate reader, single concentration; DENV2-infected cells, cytopathic effect rescue; CPE inhibition, % at 9.99 µM; 350,000 compounds, 1.7% hits; in the data active = CPE inhibition above about 20%, passing the limit was not always enough; inconclusive = no clear call, values can overlap the other calls; tested in BHK-21 cells;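 note: 0% = median of neutral control wells and 100% = median of positive control wells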
S100A4 inh HTS = inhibitors of S100A4-myosin IIA peptide binding, primary screen, biochemical, fluorescence polarization, TAMRA-MyoIIA peptide | Protein S100-A4 (Homo sapiens), P26447 | inhibition, % at 10.7 µM | 360,000 compounds, 0.14% hits;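 active = mean inhibition of at least 70% across replicates, with every replicate also reaching that level; inconclusive = mean inhibition reaches 70% but some replicates fall short; inactive = mean inhibition below 70%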
Target sequence (P26447 whole entry, looked up): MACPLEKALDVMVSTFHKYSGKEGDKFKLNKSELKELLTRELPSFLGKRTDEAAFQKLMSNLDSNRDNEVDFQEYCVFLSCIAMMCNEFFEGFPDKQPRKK
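Test system: S100A4 monomer protein. Medium: HEPES buffer with Ca2+, pH 7.2. Reagent: fluorescent myosin IIA peptide, 5 nM. Compound dosing: single-point compound testing. Timing: 5 min between mix addition and reading. Benchmarks: DMSO neutral and TFP positive wells.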
AF4-AF9 inh = inhibitors of AF4 peptide binding to AF9, primary screen, biochemical, AlphaScreen, biotin-AF4 peptide, FLAG-AF9, single point; 350,000 compounds, 0.47% hits; AID 651704, 2012; inhibition, % at 10 µM; Protein AF-9 (Homo sapiens), P42568;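 active = every replicate reaching a set inhibition limit, whatever the replicate mean, cut at about 25% in these data; inconclusive = mean inhibition reaches that limit but some replicates miss it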;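 note: 0% = plate neutral control median and 100% = total signal loss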
Target sequence (P42568 whole entry, looked up): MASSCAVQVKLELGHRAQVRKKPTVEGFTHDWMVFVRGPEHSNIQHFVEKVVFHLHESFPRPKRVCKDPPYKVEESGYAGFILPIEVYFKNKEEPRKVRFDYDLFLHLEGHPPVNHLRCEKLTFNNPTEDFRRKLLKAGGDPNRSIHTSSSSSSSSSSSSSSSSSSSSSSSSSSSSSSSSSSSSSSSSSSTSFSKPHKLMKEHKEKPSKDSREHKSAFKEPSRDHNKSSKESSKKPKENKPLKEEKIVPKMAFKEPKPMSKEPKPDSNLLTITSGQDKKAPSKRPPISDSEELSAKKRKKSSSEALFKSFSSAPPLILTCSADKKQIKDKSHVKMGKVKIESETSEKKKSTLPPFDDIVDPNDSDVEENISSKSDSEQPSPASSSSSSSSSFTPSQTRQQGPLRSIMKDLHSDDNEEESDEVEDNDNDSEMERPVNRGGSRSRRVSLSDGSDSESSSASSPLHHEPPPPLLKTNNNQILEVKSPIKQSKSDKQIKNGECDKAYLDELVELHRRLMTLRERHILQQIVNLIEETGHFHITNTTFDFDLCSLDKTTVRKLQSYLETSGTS
SIRT5 block = SIRT5 desuccinylase inhibitors, primary screen, biochemical, fluorescence imaging, single point, set 5. NAD-dependent protein deacylase sirtuin-5, mitochondrial (Homo sapiens), Q9NXA8. Purified SirT5, succinyl-peptide AMC, trypsin-coupled fluorescence. inhibition, % at 15 µM. 330,000 compounds, 1.1% hits. AID 652115, 2013; in the data active = inhibition above about 15%; inconclusive = no clear call, values can overlap the other calls
Starred values were filed as active, the others as inactive; ? = inconclusive; . = no result given. Sampled rows, rich in hits. Any-hit rate of the full collection: about 2.7%.

SMILES | CaV13 FRET inh | DENV2 CPE | S100A4 inh HTS | AF4-AF9 inh | SIRT5 block
CC(Sc1nnnn1C1CC1)C(=O)Nc1cccc(S(=O)(=O)N2CCOCC2)c1 (configuration not stated) | -4.7 | -4.5 | -3.0 | -6.2 | -5.2
COc1cccc(CNC(=O)[C@@H]2CCCN2C(=O)[C@H]2CCCCN2C(=O)c2ccc(Cl)cc2)c1 | -5.7 | 77.9* | -8.5 | 0.9 | -0.9
Cc1ccc(S(=O)(=O)N(C)C[C@H]2Oc3ccc(NS(=O)(=O)c4ccc(Cl)cc4)cc3CC(=O)N([C@@H](C)CO)C[C@H]2C)cc1 | . | 26.6* | -4.9 | -1.0 | 7.5
COc1ccc(S(=O)(=O)Nc2ccc3c(c2)CC(=O)N([C@H](C)CO)C[C@@H](C)[C@H](CN(C)S(=O)(=O)c2ccc(F)cc2)O3)cc1 | . | 43.3* | . | . | .
O=C(NCc1nnnn1-c1ccc(Cl)cc1)C1CC(=O)N(c2ccc(F)cc2)C1 (configuration not stated) | 36.2* | 6.0 | 0.9 | -0.9 | .
C[C@@H]1CN([C@H](C)CO)C(=O)c2cc(NC(=O)Nc3cccc4ccccc34)ccc2O[C@@H]1CN(C)C(=O)Nc1ccc(F)cc1 | . | 24.5* | -8.6 | -1.2 | 0.9
C[C@@H]1CN([C@@H](C)CO)C(=O)CCCn2nncc2CO[C@H]1CN(C)C(=O)Nc1ccccc1 | . | 30.8* | -2.9 | -0.7 | 2.8
CSc1ccc2c(c1)N(CCC1CCCCN1C)c1ccccc1S2 (configuration not stated) | -5.0 | -8.3 | 2.5 | 38.5* | -5.4
Cc1ccc(S(=O)(=O)Nc2ccc3c(c2)C(=O)N([C@H](C)CO)C[C@@H](C)[C@H](CN(C)S(=O)(=O)c2ccc(Cl)cc2)O3)cc1 | . | 43.0* | 3.1 | -3.0 | 16.0*
CN(C(=O)CSCC(=O)Nc1ccc(Cl)cc1)C1CCCCC1 | -6.0 | 62.2* | -1.2 | 7.4 | 0.3
O=C(O)c1[nH]c2ccccc2c1C(c1cc(Br)ccc1O)c1c(C(=O)O)[nH]c2ccccc12 | 144.0* | 1.7 | -0.5 | 0.7 | 4.4
CCCC#Cc1cnc2c(c1)C(=O)N([C@H](C)CO)C[C@@H](C)[C@@H](CN(C)S(C)(=O)=O)O2 | . | -2.8 | 3.9 | -34.9 | 2.9
O=C(NCC[C@H]1CC[C@H](NS(=O)(=O)c2ccc(Oc3ccccc3)cc2)[C@@H](CO)O1)C1CC1 | . | 85.3* | 0.6 | -1.1 | 2.3
C[C@H]1CN([C@@H](C)CO)C(=O)Cc2cc(NS(=O)(=O)c3cccs3)ccc2O[C@H]1CN(C)Cc1ccc(Cl)c(Cl)c1 | . | 4.2 | -15.3 | 0.1 | -1.4
CCNc1nc(N)c(C(=O)C23CC4CC(CC(C4)C2)C3)s1 | -3.9 | 53.3* | -3.1 | . | -1.0
COc1ccc(C#Cc2ccc([C@@H]3[C@H]4CN(S(=O)(=O)c5ccccc5)CCCCN4[C@H]3CO)cc2)cc1 | . | 16.6 | 11.1 | -1.7 | 8.4
O=C(N[C@H]1CC[C@H](CCNC(=O)C2CCCCC2)O[C@@H]1CO)c1ccncc1 | . | 27.7* | 15.3 | 3.7 | -4.3
C[C@H](CO)N1C[C@H](C)[C@H](CN(C)Cc2ccc3c(c2)OCO3)Oc2c(NC(=O)C3CCCCC3)cccc2C1=O | . | -1.3 | -2.0 | 1.3 | -0.7
CCCCOc1ccc(C(=O)N/N=C/c2ccc(OCCN3CCCCC3)c(OC)c2)cc1 | -5.2 | 32.2* | 2.3 | 5.3 | 0.1
C[C@@H]1CN([C@@H](C)CO)C(=O)c2ccccc2-c2ccccc2CO[C@@H]1CN(C)S(=O)(=O)Cc1ccccc1 | . | 9.1 | 2.4 | -0.7 | 0.2
CCCCN1CC(=O)N2[C@H](c3ccc(Cl)cc3)[C@@H]3C(=O)N(CC)C(=O)[C@@H]3[C@]2(Cc2ccccc2)C1=O | -11.4 | -7.8 | -4.9 | 2.3 | -3.9
CCCNC(=O)[C@H]1[C@H](CO)[C@H]2Cn3c(cccc3=O)[C@@H]1N2Cc1cc(F)ccc1F | . | -7.4 | 5.0 | -2.8 | 8.0
O=C(N[C@H]1CC[C@@H](CCNS(=O)(=O)c2ccccc2)O[C@H]1CO)c1cnccn1 | . | -6.8 | 6.3 | -0.2 | -4.4
O=S(=O)(c1cccs1)N1CCCCN2[C@H](CO)[C@H](c3ccc(C4=CCCC4)cc3)[C@@H]2C1 | . | 46.2* | 11.9 | -1.7 | 2.0
O=C(NCC1CCCN1S(=O)(=O)c1cccs1)C(=O)Nc1ccccc1 (configuration not stated) | -14.8 | 8.4 | -3.2 | 10.6 | -2.4
SMILES | CaV13 FRET inh | DENV2 CPE | S100A4 inh HTS | AF4-AF9 inh | SIRT5 block
O=C(CC(F)(F)F)N1C[C@@H]2[C@H](c3ccccc31)[C@H](CO)N2C(=O)C1CC1 | . | 3.4 | 6.4 | -2.0 | 2.5
O=C(NC[C@H]1N[C@H](CO)[C@@H]1c1ccc(C2=CCCC2)cc1)C1CCCCC1 | . | 4.2 | -2.0 | 2.0 | 0.7
COCC(=O)N1CC2(CCN(Cc3cncnc3)CC2)c2c(n(C)c3cc(OC)ccc23)[C@H]1CO | . | 50.1* | . | -11.2 | .
COc1ccc(C(N)c2csc(Nc3cc(Oc4ccccc4)ncn3)n2)cc1 (configuration not stated) | -3.7 | 53.1* | -8.2 | 15.9 | -0.5
COC(=O)C[C@H]1CC[C@@H](NS(=O)(=O)c2ccccc2F)[C@H](CO)O1 | . | 1.5 | 1.1 | 0.8 | -1.9
C[C@H]1CN([C@@H](C)CO)C(=O)c2cc(NC(=O)C3CC3)ccc2O[C@@H]1CN(C)S(C)(=O)=O | . | -11.4 | 1.6 | -14.5 | 5.5
N#C[C@@H]1[C@@H](c2ccc(/C=C/c3ccccc3)cc2)[C@@H](CO)N1C(=O)C1CCCCC1 | . | 2.6 | 3.3 | 0.4 | 0.8
COCC(=O)N1CCC2(CC1)CN(Cc1cccc(Cl)c1)[C@@H](CO)c1[nH]c3cc(OC)ccc3c12 | . | 5.9 | . | -4.1 | .
COc1ccc(/C=N/NC(=O)c2ccccc2O)cc1Cn1cc(Cl)cn1 | -6.4 | . | . | . | .
C[C@H]1CN([C@@H](C)CO)S(=O)(=O)c2ccc(-c3cncnc3)cc2O[C@@H]1CN(C)C(=O)c1cccc(F)c1 | . | 9.1 | -1.5 | 0.0 | 3.2
C[C@@H]1CCCCO[C@@H](CN(C)C(=O)Nc2ccccc2)[C@H](C)CN([C@H](C)CO)C(=O)c2cc(NC(=O)Nc3ccc(C(F)(F)F)cc3)ccc2O1 | . | -14.0 | 1.9 | 1.2 | 1.4
C[C@@H]1CCCCO[C@@H](CN(C)C(=O)c2ccncc2)[C@H](C)CN([C@@H](C)CO)C(=O)c2cc(NS(=O)(=O)c3cccs3)ccc2O1 | . | 2.0 | 14.6 | -1.7 | -5.3
CNC(=O)C[C@@H]1CC[C@H]2[C@@H](COc3ccc(NC(=O)Nc4cccc(Cl)c4)cc3C(=O)N2C)O1 | . | 9.1 | 4.2 | -0.2 | 4.6
